Data taken from PubChem BioAssay AID488936 (Broad Institute, 2010).
The source made the active and inactive calls.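 Rule for the calls: active = compounds lowering caspase luminescence whose fitted AC50 is at most ten times their top valid dose; inconclusive = flat partial inhibition or a poor quality curve fit; inactive = the rest.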

Assay: reduction of caspase-3/7 signal in INS-1E – INS-1E rat cells, dry powder, set 2, orthogonal assay for beta-cell apoptosis inhibitor project, dose response (AID 488936)
Conditions: INS-1E cytokine-induced caspase-3/7 luminescence, 48 h; at 12 µM (top of the series)
Procedure, shortened: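 reagent = cytokine mix of IFN-gamma 50, TNF-alpha 25, IL-1β 10 ng/mL | material = rat INS-1E insulinoma beta cells, cytokine-induced apoptosis model | incubation = 48 h cytokine and compound exposure, 1 h detection | technique = Caspase-Glo 3/7 luminescence | evaluation = Caspase-3/7 IC50 from dose-response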

Row | Structure (SMILES) | activity change, negative = inhibition
1 | COc1ccc(S(=O)(=O)N(C)C[C@@H]2Oc3c(NC(=O)Nc4cccc5ccccc45)cccc3C(=O)N([C@@H](C)CO)C[C@H]2C)cc1C | -20.2% (inactive)

Same assay, conditions: INS-1E cytokine-induced caspase-3/7 luminescence, 48 h; at 23.5 µM (top of the series)

Row | Structure (SMILES) | activity change, negative = inhibition
2 | COc1ccc(S(=O)(=O)N(C)C[C@@H]2Oc3c(cccc3N(C)C)C(=O)N([C@@H](C)CO)C[C@H]2C)cc1 | -4.48% (inactive)
3 | COc1ccc(S(=O)(=O)N(C)C[C@@H]2Oc3c(NC(=O)C4CCOCC4)cccc3C(=O)N([C@@H](C)CO)C[C@H]2C)cc1 | -8.46% (inactive)
4 | COc1ccc(S(=O)(=O)N(C)C[C@@H]2Oc3c(NS(=O)(=O)c4ccc(C)cc4)cccc3C(=O)N([C@@H](C)CO)C[C@H]2C)cc1 | -2.16% (inactive)
5 | C[C@@H]1CN([C@@H](C)CO)C(=O)c2cccc(NC(=O)Nc3cccc4ccccc34)c2O[C@H]1CN(C)C(=O)Nc1ccc(C(F)(F)F)cc1 | 45.3% (inactive)
6 | C[C@@H]1CN([C@@H](C)CO)C(=O)c2cccc(NC(=O)Nc3cccc4ccccc34)c2O[C@H]1CN(C)C(=O)Nc1ccccc1 | 14.9% (inactive)

Same assay, conditions: INS-1E cytokine-induced caspase-3/7 luminescence, 48 h; at 26 µM (top of the series)

Row | Structure (SMILES) | activity change, negative = inhibition
7 | Cc1ccc(S(=O)(=O)N(C)C[C@@H]2Oc3c(NC(=O)Nc4cccc5ccccc45)cccc3C(=O)N([C@@H](C)CO)C[C@H]2C)cc1 | 11.5% (inactive)
8 | Cc1noc(C)c1NC(=O)N(C)C[C@@H]1Oc2c(NC(=O)Nc3cccc4ccccc34)cccc2C(=O)N([C@@H](C)CO)C[C@H]1C | -0.569% (inactive)
9 | C[C@@H]1CN([C@@H](C)CO)C(=O)c2cccc(NC(=O)Nc3cccc4ccccc34)c2O[C@H]1CN(C)S(=O)(=O)c1ccc2c(c1)OCCCO2 | 0.778% (inactive)
10 | COc1ccc(S(=O)(=O)N(C)C[C@@H]2Oc3c(NC(=O)Nc4ccc(F)cc4)cccc3C(=O)N([C@H](C)CO)C[C@H]2C)cc1 | -6.01% (inactive)
11 | COc1ccc(S(=O)(=O)N(C)C[C@@H]2Oc3c(NC(=O)Nc4c(C)noc4C)cccc3C(=O)N([C@@H](C)CO)C[C@H]2C)cc1 | -11.7% (inactive)
12 | C[C@@H]1CN([C@@H](C)CO)C(=O)c2cccc(NS(=O)(=O)c3ccccc3)c2O[C@H]1CN(C)Cc1ccc(C(F)(F)F)cc1 | 7.22% (inactive)
13 | C[C@@H]1CN([C@@H](C)CO)C(=O)c2cccc(NC(=O)Nc3ccccc3)c2O[C@H]1CN(C)S(=O)(=O)c1ccc(Cl)cc1 | -7.25% (inactive)
14 | C[C@@H]1CN([C@@H](C)CO)C(=O)c2cccc(NC(=O)Nc3cccc4ccccc34)c2O[C@H]1CN(C)S(=O)(=O)c1cccc(F)c1 | 6.97% (inactive)
15 | Cc1ccc(S(=O)(=O)N(C)C[C@H]2Oc3c(NC(=O)Nc4cccc5ccccc45)cccc3C(=O)N([C@@H](C)CO)C[C@@H]2C)cc1 | 29.7% (inactive)
16 | COc1ccc(S(=O)(=O)N(C)C[C@@H]2Oc3c(NC(=O)NC(C)C)cccc3C(=O)N([C@@H](C)CO)C[C@H]2C)cc1 | -8.08% (inactive)
17 | COc1ccc(S(=O)(=O)N(C)C[C@@H]2Oc3c(NC(=O)c4nc5ccccc5s4)cccc3C(=O)N([C@@H](C)CO)C[C@H]2C)cc1 | -4.53% (inactive)
18 | C[C@@H]1CN([C@@H](C)CO)C(=O)c2cccc(NC(=O)Nc3cccc4ccccc34)c2O[C@H]1CN(C)S(=O)(=O)c1ccc2c(c1)OCC2 | 3.67% (inactive)
19 | C[C@@H]1CN([C@@H](C)CO)C(=O)c2cccc(NC(=O)Nc3cccc4ccccc34)c2O[C@H]1CN(C)S(=O)(=O)c1ccc(F)cc1 | 4.91% (inactive)
20 | C[C@@H]1CN([C@@H](C)CO)C(=O)c2cccc(NC(=O)Nc3cccc4ccccc34)c2O[C@H]1CN(C)S(C)(=O)=O | -7.6% (inactive)
21 | COc1ccc(S(=O)(=O)N(C)C[C@@H]2Oc3c(NC(=O)Nc4cccc5ccccc45)cccc3C(=O)N([C@@H](C)CO)C[C@H]2C)cc1F | 5.84% (inactive)
22 | COc1ccc(S(=O)(=O)N(C)C[C@@H]2Oc3c(NS(=O)(=O)c4ccccc4)cccc3C(=O)N([C@@H](C)CO)C[C@H]2C)cc1 | -6.46% (inactive)
23 | C[C@@H]1CN([C@H](C)CO)C(=O)c2cccc(NC(=O)Nc3ccccc3)c2O[C@H]1CN(C)S(=O)(=O)c1ccc(Cl)cc1 | -6.09% (inactive)
24 | COc1ccc(S(=O)(=O)N(C)C[C@@H]2Oc3c(NC(=O)Nc4ccc(C(F)(F)F)cc4)cccc3C(=O)N([C@@H](C)CO)C[C@H]2C)cc1 | 13.3% (inactive)
25 | Cc1ccc(S(=O)(=O)N(C)C[C@@H]2Oc3c(NC(=O)Nc4ccc(F)cc4)cccc3C(=O)N([C@H](C)CO)C[C@H]2C)cc1 | -5.96% (inactive)
26 | C[C@@H]1CN([C@@H](C)CO)C(=O)c2cccc(NC(=O)Nc3cccc4ccccc34)c2O[C@H]1CN(C)C(=O)Nc1ccc(F)cc1 | 19.9% (inactive)
27 | COc1ccc(S(=O)(=O)N(C)C[C@@H]2Oc3c(NC(=O)Nc4cccc5ccccc45)cccc3C(=O)N([C@H](C)CO)C[C@@H]2C)cc1 | -4.27% (inactive)
28 | COc1ccc(S(=O)(=O)N(C)C[C@@H]2Oc3c(NS(=O)(=O)c4cn(C)cn4)cccc3C(=O)N([C@@H](C)CO)C[C@H]2C)cc1 | -6.15% (inactive)
29 | COc1ccc(S(=O)(=O)N(C)C[C@@H]2Oc3c(NC(=O)Nc4ccccc4)cccc3C(=O)N([C@H](C)CO)C[C@H]2C)cc1 | -7.43% (inactive)
30 | C[C@@H]1CN([C@@H](C)CO)C(=O)c2cccc(NC(=O)Nc3cccc4ccccc34)c2O[C@H]1CN(C)C(=O)Nc1ccc2c(c1)OCO2 | 32.4% (inactive)

Row | Structure (SMILES) | activity change, negative = inhibition
31 | COc1ccc(S(=O)(=O)N(C)C[C@@H]2Oc3c(NC(=O)c4cccc5ccccc45)cccc3C(=O)N([C@@H](C)CO)C[C@H]2C)cc1 | -10.7% (inactive)
32 | Cc1ccc(S(=O)(=O)N(C)C[C@@H]2Oc3c(NC(=O)Nc4ccc(F)cc4)cccc3C(=O)N([C@@H](C)CO)C[C@H]2C)cc1 | -11% (inactive)
33 | C[C@@H]1CN([C@@H](C)CO)C(=O)c2cccc(NC(=O)Nc3ccc(F)cc3)c2O[C@H]1CN(C)S(=O)(=O)c1ccc(F)cc1 | -8.56% (inactive)
34 | C[C@@H]1CN([C@H](C)CO)C(=O)c2cccc(NC(=O)Nc3cccc4ccccc34)c2O[C@H]1CN(C)S(=O)(=O)c1ccc(Cl)cc1 | -4.82% (inactive)
35 | C[C@@H]1CN([C@@H](C)CO)C(=O)c2cccc(NC(=O)Nc3cccc4ccccc34)c2O[C@H]1CN(C)S(=O)(=O)c1ccccc1F | 21.8% (inactive)
36 | COc1ccc(S(=O)(=O)N(C)C[C@@H]2Oc3c(NC(=O)c4ccncc4)cccc3C(=O)N([C@@H](C)CO)C[C@H]2C)cc1 | -4.94% (inactive)
37 | COc1ccc(S(=O)(=O)N(C)C[C@H]2Oc3c(NC(=O)Nc4cccc5ccccc45)cccc3C(=O)N([C@H](C)CO)C[C@@H]2C)cc1 | 3.23% (inactive)
38 | COc1ccc(S(=O)(=O)N(C)C[C@@H]2Oc3c(NC(=O)Nc4cccc5ccccc45)cccc3C(=O)N([C@@H](C)CO)C[C@@H]2C)cc1 | -6.51% (inactive)
39 | Cc1ccc(S(=O)(=O)N(C)C[C@@H]2Oc3c(NC(=O)Nc4ccccc4)cccc3C(=O)N([C@@H](C)CO)C[C@H]2C)cc1 | -11.7% (inactive)
40 | COc1ccc(S(=O)(=O)N(C)C[C@@H]2Oc3c(NC(=O)Nc4cccc5ccccc45)cccc3C(=O)N([C@@H](C)CO)C[C@H]2C)c(OC)c1 | -12.9% (inactive)
41 | COc1cccc(S(=O)(=O)N(C)C[C@@H]2Oc3c(NC(=O)Nc4cccc5ccccc45)cccc3C(=O)N([C@@H](C)CO)C[C@H]2C)c1 | 14.2% (inactive)
42 | COc1ccc(S(=O)(=O)N(C)C[C@@H]2Oc3c(NC(=O)NC4CCCCC4)cccc3C(=O)N([C@@H](C)CO)C[C@H]2C)cc1 | -7.02% (inactive)
43 | COc1ccc(S(=O)(=O)N(C)C[C@@H]2Oc3c(NC(=O)Nc4cccc5ccccc45)cccc3C(=O)N(C(C)C)C[C@H]2C)cc1 | -6.92% (inactive)
44 | COc1ccc(S(=O)(=O)N(C)C[C@H]2Oc3c(NC(=O)Nc4cccc5ccccc45)cccc3C(=O)N([C@@H](C)CO)C[C@@H]2C)cc1 | -9.65% (inactive)
45 | COc1ccc(NC(=O)N(C)C[C@@H]2Oc3c(NC(=O)Nc4cccc5ccccc45)cccc3C(=O)N([C@@H](C)CO)C[C@H]2C)cc1 | 18.3% (inactive)
46 | COc1ccc(S(=O)(=O)N(C)C[C@@H]2Oc3c(NS(=O)(=O)c4ccc(Cl)cc4)cccc3C(=O)N([C@@H](C)CO)C[C@H]2C)cc1 | -4.43% (inactive)
47 | COc1ccc(S(=O)(=O)N(C)C[C@@H]2Oc3c(NS(C)(=O)=O)cccc3C(=O)N([C@@H](C)CO)C[C@H]2C)cc1 | -6.62% (inactive)
48 | COc1ccc(NC(=O)Nc2cccc3c2O[C@@H](CN(C)S(=O)(=O)c2ccc(OC)cc2)[C@H](C)CN([C@@H](C)CO)C3=O)cc1 | -9.51% (inactive)
49 | N#Cc1ccc2cc(Br)c(C(F)(F)P(=O)(O)O)cc2c1 | -14.1% (inactive)
50 | COc1ccc(S(=O)(=O)N(C)C[C@@H]2Oc3c(NC(=O)c4cnccn4)cccc3C(=O)N([C@@H](C)CO)C[C@H]2C)cc1 | -2.35% (inactive)
51 | C[C@@H]1CN([C@@H](C)CO)C(=O)c2cccc(NC(=O)Nc3cccc4ccccc34)c2O[C@H]1CN(C)S(=O)(=O)c1ccc(Cl)cc1 | 6.46% (inactive)
52 | COc1ccc(S(=O)(=O)N(C)C[C@@H]2Oc3ccc(NC(=O)Nc4cccc5ccccc45)cc3C(=O)N([C@@H](C)CO)C[C@H]2C)cc1 | 5.17% (inactive)
53 | C[C@@H]1CN([C@H](C)CO)C(=O)c2cccc(NC(=O)Nc3ccc(F)cc3)c2O[C@H]1CN(C)S(=O)(=O)c1ccc(Cl)cc1 | 10.4% (inactive)
